{
  "source": "paper PMC3962796",
  "about": "(Environmental science & technology, 2013)",
  "key": {"[1]": {"format": "in vivo, male Sprague-Dawley rats", "conditions": "for half-life: male, Sprague-Dawley, rat, inhaled or intranasal, 1.8 ug", "method_in_brief": "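Male Sprague-Dawley rats (237.6 ± 1.6 g; n=4/group) were exposed nose-only to test compound vapor. The vapor came from air at 4.0 L/min bubbled through the neat compound at 25.0°C, then diluted to 10.0 L/min. Exposure was 1 h, a 1 h break, then 1 h. Shams breathed filtered air. Rats were killed 0, 4 and 8 h post exposure, shams at 2 and 6 h. Lung, liver and serum were PLE-extracted and analysed by GC-MS SIM. Results were blank/surrogate-corrected and lipid-normalized. Analysis used t-tests (p<0.05) and Gauss-Newton non-linear regression.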"}, "[2]": {"conditions": "cited from earlier work; for half-life after inhalation exposure (tissues overall): administered as part of Aroclor mixture, same duration of inhalation exposure, Figure S2"}, "[3]": {"conditions": "two-component exponential decay; blood, liver and muscle; intravenous; cited from earlier work"}, "[4]": {"conditions": "first order model fit, lipid weight basis"}},
  "note": "Like-named read-outs stand apart in the source and are kept apart here.",
  "data": [
    {"smiles": "Oc1ccc(-c2cccc(Cl)c2)cc1Cl", "note": "[4-OH-CB11, 3,3′-dichlorobiphenyl-4-ol]", "values": [
      {"measurement": "ratio of 4-OH-CB11 to CB11 in liver", "setting": "[1]; 0 h post exposure", "result": "0.7±0.0"},
      {"measurement": "mean liver 4-OH-CB11 level relative to sentinel rats", "setting": "[1]; 4 h group vs sentinel rats", "result": 15, "unit": "fold"},
      {"measurement": "mean liver 4-OH-CB11 level relative to sham rats", "setting": "[1]; 4 h group vs sham-exposed, not statistically significant", "result": 4, "unit": "fold"},
      {"measurement": "ratio of 4-OH-CB11 to CB11 in liver", "setting": "[1]; 4 h post exposure", "result": "0.9±0.2"},
      {"measurement": "ratio of 4-OH-CB11 to CB11 in liver", "setting": "[1]; 8 h post exposure", "result": "1.1±0.1"},
      {"measurement": "detection of 4-OH-CB11 in liver", "setting": "[1]; liver of all PCB-exposed animals", "result": "detected"},
      {"measurement": "detection of 4-OH-CB11 in lung", "setting": "[1]; lung samples of exposed rats", "result": "not detected"},
      {"measurement": "detection of 4-OH-CB11 in serum", "setting": "[1]; serum samples of exposed rats", "result": "not detected"}
    ]},
    {"smiles": "Clc1ccccc1-c1ccccc1", "note": "[CB1, monochlorobiphenyl]", "values": [
      {"measurement": "level remaining during the inhalation exposure", "setting": "[2]; Aroclor 1242 vapor inhalation", "result": "barely detectable levels"}
    ]},
    {"smiles": "Clc1ccccc1-c1ccccc1Cl", "note": "[CB4]", "values": [
      {"measurement": "level remaining during the inhalation exposure", "setting": "[2]; Aroclor 1242 vapor inhalation", "result": "barely detectable levels"}
    ]},
    {"smiles": "Clc1ccc(-c2ccccc2Cl)cc1", "note": "[CB8, 2,4′-Dichlorobiphenyl]", "values": [
      {"measurement": "half-life after inhalation exposure (tissues overall)", "setting": "[2]", "result": "5 to 8", "unit": "h"}
    ]},
    {"smiles": "Clc1cccc(-c2cccc(Cl)c2)c1", "note": "[CB11, 3,3′-dichlorobiphenyl]", "values": [
      {"measurement": "C0 (initial concentration) of CB11 in liver", "setting": "[1]; [4]", "result": 73.6, "unit": "ng/g l.w."},
      {"measurement": "C0 (initial concentration) of CB11 in serum", "setting": "[1]; [4]", "result": 295, "unit": "ng/g l.w."},
      {"measurement": "C0 (initial concentration) of CB11 in lung", "setting": "[1]; first order model fit, lipid weight basis, inhalation 106 μg/m^3 for 2 h", "result": 932, "unit": "ng/g l.w."},
      {"measurement": "half-life", "setting": "[1]; liver", "result": 2.1, "unit": "h"},
      {"measurement": "half-life", "setting": "[1]; lung", "result": 1.9, "unit": "h"},
      {"measurement": "half-life", "setting": "[1]; serum", "result": 1.8, "unit": "h"}
    ]},
    {"smiles": "Clc1ccc(-c2ccc(Cl)cc2)cc1", "note": "[CB15, 4,4′-dichlorobiphenyl]", "values": [
      {"measurement": "half-life after inhalation exposure (tissues overall)", "setting": "[2]", "result": "5 to 8", "unit": "h"}
    ]},
    {"smiles": "Clc1ccc(-c2ccc(Cl)cc2Cl)cc1", "note": "[CB28]", "values": [
      {"measurement": "time of peak concentration after exposure", "setting": "[2]; Aroclor 1242 vapor inhalation, suggests redistribution phase", "result": 1, "unit": "h"}
    ]},
    {"smiles": "Clc1ccc(Cl)c(-c2c(Cl)ccc(Cl)c2Cl)c1Cl", "note": "[CB136, 2,2′,3,3′,6′6′-hexachlorobiphenyl]", "values": [
      {"measurement": "t½ of initial fast distribution phase", "setting": "[3]", "result": "1.7 to 10.6", "unit": "h"},
      {"measurement": "t½ of subsequent slower elimination phase", "setting": "[3]", "result": "55.2 to 406", "unit": "h"}
    ]},
    {"smiles": "Clc1cc(Cl)c(-c2cc(Cl)c(Cl)cc2Cl)cc1Cl", "note": "[CB153]", "values": [
      {"measurement": "t½ of initial fast distribution phase", "setting": "[3]", "result": "1.7 to 10.6", "unit": "h"},
      {"measurement": "t½ of subsequent slower elimination phase", "setting": "[3]", "result": "55.2 to 406", "unit": "h"}
    ]}
  ]
}
